The target of one data set is Histone deacetylase 2 (Homo sapiens, UniProt Q92769). Description: Inhibition of human recombinant HDAC2 using acetyllysine tripeptide coupled with 7-amino-4-methylcoumarin as substrate by fluorescence assay.
A further data set deals with Histone deacetylase 1 (Homo sapiens, UniProt Q13547). Description: Inhibition of human recombinant HDAC1 using acetyllysine tripeptide coupled with 7-amino-4-methylcoumarin as substrate by fluorescence assay.
The next data set has as its target Histone deacetylase 3 (Homo sapiens, UniProt O15379). Put plainly: Inhibition of human recombinant HDAC3 using acetyllysine tripeptide coupled with 7-amino-4-methylcoumarin as substrate by fluorescence assay.
Data set [1] can be described thus: Inhibition of HDAC in mouse forebrain primary neurons assessed as acetylation of histone H3K9 after 24 hrs by immunofluorescence assay.
Data set [2] has as its target Histone deacetylase 5 (Homo sapiens) (UniProt Q9UQL6). Description: Inhibition of human recombinant HDAC5 using acetyllysine tripeptide coupled with 7-amino-4-methylcoumarin as substrate by fluorescence assay.
The target in data set [3] is T1, Protein deacetylase HDAC6 (Homo sapiens, UniProt Q9UBN7).
T1 sequence (Q9UBN7 whole entry): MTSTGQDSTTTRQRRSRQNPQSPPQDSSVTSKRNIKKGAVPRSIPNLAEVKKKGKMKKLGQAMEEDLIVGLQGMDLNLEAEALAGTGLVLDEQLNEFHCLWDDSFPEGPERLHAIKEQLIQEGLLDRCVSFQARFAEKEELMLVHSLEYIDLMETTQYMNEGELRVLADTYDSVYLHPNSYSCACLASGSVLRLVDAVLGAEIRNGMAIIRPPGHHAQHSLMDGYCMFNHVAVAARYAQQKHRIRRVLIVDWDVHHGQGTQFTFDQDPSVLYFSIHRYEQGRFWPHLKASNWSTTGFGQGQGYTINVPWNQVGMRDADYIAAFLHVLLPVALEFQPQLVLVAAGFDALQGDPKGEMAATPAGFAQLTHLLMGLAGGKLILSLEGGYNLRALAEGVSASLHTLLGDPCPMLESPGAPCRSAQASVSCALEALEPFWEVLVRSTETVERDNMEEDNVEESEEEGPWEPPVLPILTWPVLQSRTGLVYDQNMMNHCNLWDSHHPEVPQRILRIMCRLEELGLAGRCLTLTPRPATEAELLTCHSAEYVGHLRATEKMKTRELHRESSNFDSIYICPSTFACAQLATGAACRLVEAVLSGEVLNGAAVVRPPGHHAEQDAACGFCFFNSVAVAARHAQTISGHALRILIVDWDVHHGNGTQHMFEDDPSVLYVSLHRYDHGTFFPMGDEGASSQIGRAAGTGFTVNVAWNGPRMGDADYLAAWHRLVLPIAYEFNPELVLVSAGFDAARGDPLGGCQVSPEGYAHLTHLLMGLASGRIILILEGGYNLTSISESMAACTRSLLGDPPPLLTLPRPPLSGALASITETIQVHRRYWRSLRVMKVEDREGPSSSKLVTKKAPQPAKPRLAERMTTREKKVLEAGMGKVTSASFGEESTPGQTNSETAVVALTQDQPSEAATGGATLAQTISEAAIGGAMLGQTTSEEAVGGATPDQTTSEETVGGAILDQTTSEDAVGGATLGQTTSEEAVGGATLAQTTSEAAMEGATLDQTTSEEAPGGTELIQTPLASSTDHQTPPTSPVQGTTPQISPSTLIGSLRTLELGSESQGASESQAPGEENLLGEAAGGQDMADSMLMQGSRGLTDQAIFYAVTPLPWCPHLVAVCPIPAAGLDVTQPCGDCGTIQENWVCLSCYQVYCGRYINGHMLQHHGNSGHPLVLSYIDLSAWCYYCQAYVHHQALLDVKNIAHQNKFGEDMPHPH
Put plainly: Inhibition of human recombinant HDAC6 using acetyllysine tripeptide coupled with 7-amino-4-methylcoumarin as substrate by fluorescence assay.

Data set [4] in a line: Cmax in C57BL/6 mouse brain at 25 mg/kg, ip after 0.5 hrs by LC/MS/MS analysis. It counts as ADME, organism-based. Set-up: dose 25 mg/kg, route intraperitoneal. Put shortly: (§1)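 Mice dosed intraperitoneally at 25 mg/kg. Brains and peripheral blood were collected at each point of a 6-point time course, three mice per time point. Compound concentration was measured in processed brain and blood samples. PK parameters were derived from the concentration-time profiles.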

The species entered for data set [5] is Mus musculus. Put plainly: Inhibition of HDAC in mouse forebrain primary neurons assessed as acetylation of histone H3K9 at 1 to 10 uM after 24 hrs by immunofluorescence assay. Put shortly:
(§2)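 Mouse forebrain primary neuronal cultures (DIV13–14) treated 24 h at 1 and 10 μM, n=3. Cells fixed and immunostained for H3K9ac or H4K12ac; nuclear fluorescence intensity quantified by imaging. […] Mean ± SEM; unpaired t-test.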

Data set [6] is filed under the species Mus musculus. Put plainly: Inhibition of HDAC in mouse forebrain primary neurons assessed as acetylation of histone H4K12 at 1 to 10 uM after 24 hrs by immunofluorescence assay. Put shortly:
as §2

Data set [7] in a line: Mean Residence time up to the last quantifiable time-point in C57BL/6 mouse plasma at 25 mg/kg, ip after 0.5 to 24 hrs by LC/MS/MS analysis. It counts as ADME, organism-based. Put shortly: as §1
The nature of data set [8]: Cmax in C57BL/6 mouse plasma at 25 mg/kg, ip after 12 hrs by LC/MS/MS analysis. It counts as ADME, organism-based. Set-up: dose 25 mg/kg, route intraperitoneal. The procedure, abridged:
as §1

The nature of data set [9]: AUCinfinity in C57BL/6 mouse plasma at 25 mg/kg, ip after 0.5 to 24 hrs by LC/MS/MS analysis. It counts as ADME, organism-based. More on the design: dose 25 mg/kg, route intraperitoneal, time infinity. Put shortly:
as §1

The nature of data set [10]: Cmax in C57BL/6 mouse plasma at 25 mg/kg, ip after 1 hr by LC/MS/MS analysis. It counts as ADME, organism-based. More on the design: dose 25 mg/kg, route intraperitoneal. Put shortly:
as §1

A short description of data set [11]: Cmax in C57BL/6 mouse plasma at 25 mg/kg, ip after 6 hrs by LC/MS/MS analysis. Set-up: dose 25 mg/kg, route intraperitoneal. It counts as ADME, organism-based. Put shortly: as §1
A short description of data set [12]: Cmax in C57BL/6 mouse brain at 25 mg/kg, ip after 2 hrs by LC/MS/MS analysis. It counts as ADME, organism-based. Set-up: dose 25 mg/kg, route intraperitoneal. Put shortly: as §1
The nature of data set [13]: Cmax in C57BL/6 mouse brain at 25 mg/kg, ip after 1 hr by LC/MS/MS analysis. More on the design: dose 25 mg/kg, route intraperitoneal. It counts as ADME, organism-based. The procedure, abridged: as §1
A short description of data set [14]: Ratio of drug level in brain to plasma in C57BL/6 mouse at 25 mg/kg, ip after 0.5 to 2 hrs by LC/MS/MS analysis. The following applies: brain and plasma, read-out: BPR. It counts as ADME, organism-based. The procedure, abridged: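 Intraperitoneal dose of 25 mg/kg in mice, three animals per time point. Compound levels in processed brain and in peripheral blood were measured at matched times. Individual brain-to-plasma concentration ratios were calculated for the 0.5 to 2 h time points.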

Data set [15] can be described thus: Tmax in C57BL/6 mouse plasma at 25 mg/kg, ip after 0.5 to 24 hrs by LC/MS/MS analysis. It counts as ADME, organism-based. Put shortly:
as §1

Data set [16] is described as follows: AUClast in C57BL/6 mouse brain at 25 mg/kg, ip after 0.5 to 24 hrs by LC/MS/MS analysis. It counts as ADME, organism-based. The procedure, abridged: as §1
The nature of data set [17]: Cmax in C57BL/6 mouse brain at 25 mg/kg, ip after 24 hrs by LC/MS/MS analysis. It counts as ADME, organism-based. Set-up: dose 25 mg/kg, route intraperitoneal. The procedure, abridged: as §1
Data set [18] is described as follows: Cmax in C57BL/6 mouse brain at 25 mg/kg, ip after 6 hrs by LC/MS/MS analysis. It counts as ADME, organism-based. More on the design: dose 25 mg/kg, route intraperitoneal. The procedure, abridged: as §1
Data set [19] in a line: Tmax in C57BL/6 mouse brain at 25 mg/kg, ip after 0.5 to 24 hrs by LC/MS/MS analysis. It counts as ADME, organism-based. The procedure, abridged: as §1
Data set [20] is described as follows: Cmax in C57BL/6 mouse plasma at 25 mg/kg, ip after 0.5 hrs by LC/MS/MS analysis. It counts as ADME, organism-based. Set-up: dose 25 mg/kg, route intraperitoneal. The procedure, abridged: as §1
Data set [21] can be described thus: Cmax in C57BL/6 mouse plasma at 25 mg/kg, ip after 24 hrs by LC/MS/MS analysis. It counts as ADME, organism-based. More on the design: dose 25 mg/kg, route intraperitoneal. Put shortly:
as §1

The test system of data set [22] is Mus musculus. Description: Half life in C57BL/6 mouse plasma at 25 mg/kg, ip after 0.5 to 24 hrs by LC/MS/MS analysis. Particulars: in vivo. It counts as ADME, organism-based. The procedure, abridged: as §1
A short description of data set [23]: Cmax in C57BL/6 mouse plasma at 25 mg/kg, ip after 2 hrs by LC/MS/MS analysis. More on the design: dose 25 mg/kg, route intraperitoneal. It counts as ADME, organism-based. The procedure, abridged:
as §1

The nature of data set [24]: AUClast in C57BL/6 mouse plasma at 25 mg/kg, ip after 0.5 to 24 hrs by LC/MS/MS analysis. It counts as ADME, organism-based. Put shortly: as §1
A short description of data set [25]: Apparent clearance in C57BL/6 mouse plasma at 25 mg/kg, ip after 0.5 to 24 hrs by LC/MS/MS analysis. It counts as ADME, organism-based. The procedure, abridged: as §1

Structures are written as SMILES. Active and inactive are the calls of the source. The rule behind the calls is not given here.

These results are taken from ChEMBL document CHEMBL3758132, “Dissecting structure-activity-relationships of crebinostat: Brain penetrant HDAC inhibitors for neuroepigenetic regulation” (Bioorg Med Chem Lett, 2016).

Histone deacetylase 1, sequence (Q13547 whole entry): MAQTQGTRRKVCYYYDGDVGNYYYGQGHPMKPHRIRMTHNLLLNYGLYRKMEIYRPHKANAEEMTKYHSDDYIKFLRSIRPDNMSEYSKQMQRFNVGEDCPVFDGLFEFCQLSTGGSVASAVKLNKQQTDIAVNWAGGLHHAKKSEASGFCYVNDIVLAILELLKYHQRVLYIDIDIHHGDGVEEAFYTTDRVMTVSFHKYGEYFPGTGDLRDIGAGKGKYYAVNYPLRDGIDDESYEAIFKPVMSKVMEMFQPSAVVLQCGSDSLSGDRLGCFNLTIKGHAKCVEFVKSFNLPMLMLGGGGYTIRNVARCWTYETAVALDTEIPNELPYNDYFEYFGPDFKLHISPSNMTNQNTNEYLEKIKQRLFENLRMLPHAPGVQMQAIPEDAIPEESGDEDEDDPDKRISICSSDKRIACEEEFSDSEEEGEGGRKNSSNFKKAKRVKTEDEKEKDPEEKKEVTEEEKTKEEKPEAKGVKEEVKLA
Histone deacetylase 2, sequence (Q92769 whole entry): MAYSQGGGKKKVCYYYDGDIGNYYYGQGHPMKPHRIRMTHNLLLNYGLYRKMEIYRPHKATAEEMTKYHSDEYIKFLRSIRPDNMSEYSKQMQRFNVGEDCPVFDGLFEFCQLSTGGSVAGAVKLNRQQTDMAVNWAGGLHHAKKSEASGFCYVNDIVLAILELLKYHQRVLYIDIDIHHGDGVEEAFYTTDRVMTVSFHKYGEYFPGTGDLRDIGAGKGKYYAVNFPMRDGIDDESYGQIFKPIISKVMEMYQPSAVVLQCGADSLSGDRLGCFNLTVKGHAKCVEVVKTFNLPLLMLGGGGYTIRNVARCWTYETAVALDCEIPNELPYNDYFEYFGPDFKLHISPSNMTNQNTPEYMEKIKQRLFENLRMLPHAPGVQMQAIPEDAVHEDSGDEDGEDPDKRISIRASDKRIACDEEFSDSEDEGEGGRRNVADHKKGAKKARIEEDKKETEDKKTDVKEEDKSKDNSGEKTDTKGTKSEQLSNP
Histone deacetylase 3, sequence (O15379 whole entry): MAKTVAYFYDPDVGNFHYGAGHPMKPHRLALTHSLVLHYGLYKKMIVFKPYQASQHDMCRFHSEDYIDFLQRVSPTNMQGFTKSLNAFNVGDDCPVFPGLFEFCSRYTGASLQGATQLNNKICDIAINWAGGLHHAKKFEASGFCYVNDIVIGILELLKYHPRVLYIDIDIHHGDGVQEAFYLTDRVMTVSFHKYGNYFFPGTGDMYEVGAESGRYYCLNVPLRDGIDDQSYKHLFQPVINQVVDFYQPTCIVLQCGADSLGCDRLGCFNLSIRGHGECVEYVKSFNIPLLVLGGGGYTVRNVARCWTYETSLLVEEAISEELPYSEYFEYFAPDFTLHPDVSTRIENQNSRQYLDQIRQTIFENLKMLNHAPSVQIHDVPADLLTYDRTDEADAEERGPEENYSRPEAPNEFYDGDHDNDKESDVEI
Histone deacetylase 5 (Homo sapiens), sequence (Q9UQL6 whole entry): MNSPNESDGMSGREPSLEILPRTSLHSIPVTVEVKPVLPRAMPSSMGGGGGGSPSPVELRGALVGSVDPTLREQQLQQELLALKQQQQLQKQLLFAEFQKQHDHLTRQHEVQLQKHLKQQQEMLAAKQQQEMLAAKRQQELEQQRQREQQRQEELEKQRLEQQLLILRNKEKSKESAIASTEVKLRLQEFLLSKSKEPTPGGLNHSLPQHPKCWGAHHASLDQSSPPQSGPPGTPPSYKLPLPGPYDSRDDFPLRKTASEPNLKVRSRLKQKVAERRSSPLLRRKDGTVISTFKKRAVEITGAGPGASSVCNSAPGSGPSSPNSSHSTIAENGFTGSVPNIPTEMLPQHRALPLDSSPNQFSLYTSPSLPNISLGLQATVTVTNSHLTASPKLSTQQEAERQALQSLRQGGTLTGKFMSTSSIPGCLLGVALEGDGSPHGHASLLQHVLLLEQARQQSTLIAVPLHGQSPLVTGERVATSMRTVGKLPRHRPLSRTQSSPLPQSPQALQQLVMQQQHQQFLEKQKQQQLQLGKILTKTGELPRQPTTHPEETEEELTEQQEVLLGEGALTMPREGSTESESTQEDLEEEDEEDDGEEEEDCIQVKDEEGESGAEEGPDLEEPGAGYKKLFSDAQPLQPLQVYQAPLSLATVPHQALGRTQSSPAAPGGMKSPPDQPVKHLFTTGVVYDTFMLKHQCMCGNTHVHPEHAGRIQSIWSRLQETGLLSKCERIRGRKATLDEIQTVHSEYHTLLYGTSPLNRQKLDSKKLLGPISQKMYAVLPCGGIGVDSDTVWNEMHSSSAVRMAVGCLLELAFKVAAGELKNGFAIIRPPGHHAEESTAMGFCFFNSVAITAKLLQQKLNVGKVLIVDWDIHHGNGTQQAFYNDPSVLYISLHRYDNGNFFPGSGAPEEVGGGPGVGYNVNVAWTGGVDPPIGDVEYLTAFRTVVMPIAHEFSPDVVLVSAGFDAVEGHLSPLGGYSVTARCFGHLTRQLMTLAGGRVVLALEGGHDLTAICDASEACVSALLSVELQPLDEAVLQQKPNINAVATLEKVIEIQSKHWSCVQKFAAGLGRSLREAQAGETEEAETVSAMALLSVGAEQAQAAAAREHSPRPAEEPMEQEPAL

For orientation: IC50 means the concentration that gives 50% inhibition. As for `COc1ccc(Br)c(/C=N/NC(=O)CCCCCC(=O)NO)c1`, the IC50 at Histone deacetylase 2 was found to be 5 nM; at Histone deacetylase 1 it was 0.6 nM; at Histone deacetylase 3 it was 1.2 nM.
The corresponding values for `Cc1ccccc1-c1ccc(/C=N/NC(=O)CCCCCC(=O)NO)cc1` are 18.8 nM, 8 nM and 5.4 nM.
What is called EC50 is the midpoint of the concentration-response curve. What is called Cmax is the maximum level reached in the sampled fluid or tissue. As for `O=C(CCCCCC(=O)N/N=C/c1ccc(-c2ccccc2)cc1)NO`, the IC50 at Histone deacetylase 2 worked out at 2.1 nM; in [3], 0.6 nM; at Histone deacetylase 1, 1.4 nM; at Histone deacetylase 3 it was 3.4 nM. Also, the EC50 in data set [1] stood at 210 nM. Moreover, in [2], the inhibition result was “inactive”. Besides, the Cmax in data set [4] was found to be 60 nM.
As to `COc1cc(O)cc(OC)c1/C=N/NC(=O)CCCCCC(=O)NO`, the results for the IC50 on Histone deacetylase 2, on Histone deacetylase 1 and on Histone deacetylase 3 were 108 nM, 31.4 nM and 25.6 nM, respectively.
The corresponding values for `O=C(CCCCCC(=O)N/N=C/c1ccc(-c2ccncc2)cc1)NO` are 14.2 nM, 3.1 nM and 1.8 nM.
As for `O=C(CCCCC(=O)N/N=C/c1ccc(-c2ccccc2)cc1)NO`, the half-maximal inhibitory concentration (IC50) at Histone deacetylase 2 is 33 nM; on Histone deacetylase 1, 19 nM; at Histone deacetylase 3, 61 nM. The inhibition result in the data set filed under Mus musculus [5] and in the data set filed under Mus musculus [6] was “Active” in each case.
Take `O=C(CCCCCC(=O)N/N=C/c1ccc(-c2cncnc2)cc1)NO`: the results for the IC50 at Histone deacetylase 2, at Histone deacetylase 1 and at Histone deacetylase 3 were 21 nM, 3.2 nM and 2.4 nM, respectively.
Turning to `O=C(CCCCCCC(=O)N/N=C/c1ccc(-c2ccccc2)cc1)NO`, the IC50 at Histone deacetylase 2 is 1 nM; on Histone deacetylase 1 it was 0.7 nM; at Histone deacetylase 3, 2 nM. Also, the inhibition entry in the data set listed under Mus musculus [5] and in the data set filed under Mus musculus [6] was “Active” each time.
On to `O=C(CCCCCC(=O)N/N=C/c1ccc(-c2ccccn2)cc1)NO`, for which the half-maximal inhibitory concentration (IC50) was determined as 6.9 nM on Histone deacetylase 2, 2.3 nM on Histone deacetylase 1 and 1.4 nM at Histone deacetylase 3.
The corresponding values for `O=C(CCCCCC(=O)N/N=C/c1ccc(-c2cccs2)cc1)NO` are 6.3 nM, 2.1 nM and 1.6 nM.
As usually defined, the MRT is the average time that molecules of a dose stay in the body. As usually defined, the AUC(0-inf) is total exposure, with the tail of the curve extrapolated. In general, Tmax refers to the time from dosing to the highest level. In general, AUC(0-t) refers to exposure summed from dosing to a finite time, without extrapolation to infinity. Low values mean less exposure, high ones more exposure. The CL/F is the apparent clearance, not corrected for the fraction that reaches the circulation. With `O=C(CCCCCC(=O)N/N=C/c1ccc(-c2cccnc2)cc1)NO`, the half-inhibitory concentration (IC50) is 10.8 nM at Histone deacetylase 2, 0.5 nM in [3], 1.1 nM at Histone deacetylase 1 and 0.8 nM on Histone deacetylase 3. The EC50 in data set [1] worked out at 140 nM. The MRT in data set [7] amounted to 1.6 h. Besides, the inhibition result in data set [2] was “inactive”. The Cmax in [8] was 6.45 nM; in [10], 1900 nM; in [11], 14.9 nM; in data set [12] it was 45.2 nM; in data set [13], 79.1 nM; in data set [17] it was 9.73 nM. Moreover, the Cmax in data set [18] is 13.5 nM; in data set [4], 75.7 nM; in data set [20], 1670 nM; in data set [21], 3.72 nM; in [23], 1220 nM. Besides, the AUC(0-inf) in data set [9] was 5.42 µM·h. For the same molecule, the Kp in data set [14] was 0.03. Further, the time to peak (Tmax) in data set [15] and in data set [19] was 1 h throughout. For the same molecule, the figures for the AUC(0-t) in data set [16] and in [24] were 0.12 µM·h and 5.41 µM·h, respectively. For the same molecule, in the data set with Mus musculus [22], the t1/2 was determined as 1.28 h. The apparent clearance (CL/F) in data set [25] amounted to 217 mL/min/kg.
